≈ marks a conversion by molar mass, not a printed value.
Columns and labels:
Type in all cases: functional
Staphylococcus aureus [1] = assay: Antibacterial activity against methicillin-sensitive […] Staphylococcus aureus ATCC 29213 after 20 hrs by broth microdilution method; details: ATCC 29213, 20 h
Outline: (§1)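 NCCLS broth microdilution in cation-adjusted Mueller–Hinton broth. Serial 2-fold compound dilutions were inoculated with 5 × 10⁴ CFU per 0.1 mL and incubated at 35 °C for 20 h before scoring the MIC.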

Staphylococcus aureus [2] = assay: Antibacterial activity against methicillin-resistant Staphylococcus aureus isolate SR3637 after 20 hrs by broth microdilution method; details: isolate SR3637, 20 h; outline: as §1
Enterococcus faecalis [3] = assay: Antibacterial activity against vancomycin-resistant Enterococcus faecalis SR7914 after 20 hrs by broth microdilution method; details: SR7914, 20 h; outline: as §1
Enterococcus faecalis [4] = assay: Antibacterial activity against Enterococcus faecalis ATCC 29212 after 20 hrs by broth microdilution method; details: ATCC 29212, 20 h; outline: as §1
Enterococcus faecium [5] = assay: Antibacterial activity against vancomycin-resistant Enterococcus faecium SR7917 after 20 hrs by broth microdilution method; details: SR7917, 20 h; outline: as §1
Enterococcus faecium [6] = assay: Antibacterial activity against Enterococcus faecium ATCC 19434 after 20 hrs by broth microdilution method; details: ATCC 19434, 20 h; outline: as §1

Row | SMILES | MIC (Staphylococcus aureus [1]) [µg/mL] | MIC (Staphylococcus aureus [2]) [µg/mL] | MIC (Enterococcus faecalis [3]) [µg/mL] | MIC (Enterococcus faecalis [4]) [µg/mL] | MIC (Enterococcus faecium [5]) [µg/mL] | MIC (Enterococcus faecium [6]) [µg/mL]
1 | CCCCCCCCCCCCCCC[C@H](NC(=O)[C@@H](N)[C@@H]1CCNC(=N)N1)C(=O)NCCCN[C@H](C(=O)O)[C@H](O[C@@H]1O[C@H](CN)[C@@H](O)[C@H]1O)[C@H]1O[C@@H](n2ccc(=O)[nH]c2=O)[C@H](O)[C@@H]1O | 8 (≈ 8.63 µM) | 8 (≈ 8.63 µM) | 4 (≈ 4.31 µM) | 4 (≈ 4.31 µM) | 8 (≈ 8.63 µM) | –
2 | CCCCCCCCCCCCCCC[C@H](NC(=O)[C@@H](NC(=O)N[C@H](C(=O)O)C(C)C)[C@H]1CCNC(=N)N1)C(=O)NCCCN[C@H](C(=O)O)[C@H](O[C@@H]1O[C@H](CN)[C@@H](O)[C@H]1O)[C@H]1O[C@@H](n2ccc(=O)[nH]c2=O)[C@H](O)[C@@H]1O | 2 (≈ 1.87 µM) | 2 (≈ 1.87 µM) | 4 (≈ 3.74 µM) | 2 (≈ 1.87 µM) | 2 (≈ 1.87 µM) | –
3 | CCCCCCCCCCCCCCC[C@@H](NC(=O)[C@@H](N)[C@@H]1CCNC(=N)N1)C(=O)NCCCN[C@H](C(=O)O)[C@H](O[C@@H]1O[C@H](CN)[C@@H](O)[C@H]1O)[C@H]1O[C@@H](n2ccc(=O)[nH]c2=O)[C@H](O)[C@@H]1O | 8 (≈ 8.63 µM) | 8 (≈ 8.63 µM) | 8 (≈ 8.63 µM) | 4 (≈ 4.31 µM) | 8 (≈ 8.63 µM) | –
4 | CCCCCCCCCCCCCCC[C@@H](NC(=O)[C@H](CCCN)NC(=O)N[C@H](C(=O)O)C(C)C)C(=O)NCCCN[C@H](C(=O)O)[C@H](O[C@@H]1O[C@H](CN)[C@@H](O)[C@H]1O)[C@H]1O[C@@H](n2ccc(=O)[nH]c2=O)[C@H](O)[C@@H]1O | 4 (≈ 3.88 µM) | 8 (≈ 7.77 µM) | 8 (≈ 7.77 µM) | 8 (≈ 7.77 µM) | 8 (≈ 7.77 µM) | –
5 | CCCCCCCCCCCCCCC[C@H](NC(=O)[C@@H](N)CCCSC)C(=O)NCCCN[C@H](C(=O)O)[C@H](O[C@@H]1O[C@H](CN)[C@@H](O)[C@H]1O)[C@H]1O[C@@H](n2ccc(=O)[nH]c2=O)[C@H](O)[C@@H]1O | 8 (≈ 8.71 µM) | 8 (≈ 8.71 µM) | 4 (≈ 4.36 µM) | 4 (≈ 4.36 µM) | 8 (≈ 8.71 µM) | –
6 | CCCCCCOc1ccc(-c2ccc([C@@H](NC(=O)[C@@H](NC(=O)N[C@H](C(=O)O)C(C)C)[C@@H]3CCNC(=N)N3)C(=O)NCCCN[C@H](C(=O)O)[C@H](O[C@@H]3O[C@H](CN)[C@@H](O)[C@H]3O)[C@H]3O[C@@H](n4ccc(=O)[nH]c4=O)[C@H](O)[C@@H]3O)cc2)cc1 | 16 (≈ 14.4 µM) | 16 (≈ 14.4 µM) | 16 (≈ 14.4 µM) | 16 (≈ 14.4 µM) | 8 (≈ 7.19 µM) | 4 (≈ 3.6 µM)
7 | CCCCCCCCCCCCCCC[C@@H](NC(=O)[C@@H](NC(=O)OCc1ccccc1)[C@@H]1CCNC(=N)N1)C(=O)NCCCN[C@H](C(=O)O)[C@H](O[C@@H]1O[C@H](CN)[C@@H](O)[C@H]1O)[C@H]1O[C@@H](n2ccc(=O)[nH]c2=O)[C@H](O)[C@@H]1O | 8 (≈ 7.54 µM) | 8 (≈ 7.54 µM) | 4 (≈ 3.77 µM) | 4 (≈ 3.77 µM) | 4 (≈ 3.77 µM) | –
8 | CC(C)[C@H](NC(=O)N[C@H](C(=O)N[C@H](CCCCCCCc1ccc(-c2ccccc2)cc1)C(=O)NCCCN[C@H](C(=O)O)[C@H](O[C@@H]1O[C@H](CN)[C@@H](O)[C@H]1O)[C@H]1O[C@@H](n2ccc(=O)[nH]c2=O)[C@H](O)[C@@H]1O)[C@@H]1CCNC(=N)N1)C(=O)O | 8 (≈ 7.21 µM) | 16 (≈ 14.4 µM) | 16 (≈ 14.4 µM) | 8 (≈ 7.21 µM) | 4 (≈ 3.6 µM) | 4 (≈ 3.6 µM)
9 | CCCCOc1ccc(-c2ccc(CC[C@@H](NC(=O)[C@@H](NC(=O)N[C@H](C(=O)O)C(C)C)[C@@H]3CCNC(=N)N3)C(=O)NCCCN[C@H](C(=O)O)[C@H](O[C@@H]3O[C@H](CN)[C@@H](O)[C@H]3O)[C@H]3O[C@@H](n4ccc(=O)[nH]c4=O)[C@H](O)[C@@H]3O)cc2)cc1 | 64 (≈ 57.5 µM) | 64 (≈ 57.5 µM) | 64 (≈ 57.5 µM) | 32 (≈ 28.8 µM) | 8 (≈ 7.19 µM) | 4 (≈ 3.6 µM)
